From ChEMBL document CHEMBL3779787, “Amorfrutin C Induces Apoptosis and Inhibits Proliferation in Colon Cancer Cells through Targeting Mitochondria” (J Nat Prod, 2016)
Active and inactive are the calls of the source. No cut-off for these calls is given here.

Tests used:
[1] = system: T84; assay: Antiproliferative activity against human T84 cells assessed as cellular DNA content after 96 hrs by CyQUANT NF fluorescence assay; type: functional, cell-based; settings: T84, 96 h
Summary of the method: (§1)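 Cells seeded at 750 (HT-29), 250 (PC-3) or 900 (T84, MCF7) cells/well, treated next day with concentration series for 72 h (HT-29, PC-3) or 96 h (T84, MCF7). Relative cell number from cellular DNA content by fluorescent DNA-binding dye. Variable-slope fit; efficiency = maximal inhibition (100% − Bottom) vs untreated; IC50 relative to the compound's own maximal efficiency.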

[2] = system: HT-29; assay: Antiproliferative activity against human HT-29 cells assessed as cellular DNA content after 72 hrs by CyQUANT NF fluorescence assay in presence of irinotecan; type: functional, cell-based
Summary of the method: (§2)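 HT-29 exposed 72 h to concentration series of mixtures at ratios 7:0 through 0:7 with the partner drug. Relative cell number from DNA-content fluorescence. IC70 = concentration giving 70% inhibition of total cells (means ± SD, n = 4); isobolograms by Loewe additivity, CI(M) = IC70(Mx)/IC70(x) + IC70(My)/IC70(y).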

[3] = Antiproliferative activity against human PC3 cells assessed as cellular DNA content after 72 hrs by CyQUANT NF fluorescence assay relative to control; type: functional, PC-3; summary of the method: as §1
[4] = system: HT-29; assay: Downregulation of cyclin A2 expression in human HT-29 cells at 10 uM after 48 hrs by immunoblotting method; type: functional, cell-based
Summary of the method: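 HT-29 exposed to 10 μM for 48 h; whole-cell lysates immunoblotted for the indicated proteins (total and cleaved PARP for the apoptosis line).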

[5] = system: HT-29; assay: Induction of apoptosis in human HT-29 cells at 30 uM after 24 hrs by annexin V-FLUOS/propidium iodide staining-based flow cytometry in presence of cyclosporine A; type: functional, cell-based
Summary of the method: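 For 24 h, HT-29 cells were exposed to 30 μM compound with or without cyclosporin A (2 μM). Apoptosis and necrosis were scored by annexin V-FLUOS/propidium iodide flow cytometry. Means ± SEM, n = 3.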

[6] = system: HT-29; assay: Induction of apoptosis in human HT-29 cells assessed as DNA fragmentation by measuring cytoplasmic BrdU-labeled DNA at 30 uM by ELISA; type: functional, cell-based
Summary of the method: (§3)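 Cytosolic DNA by ELISA after 4 h treatment. BrdU method: cells (13 000/well) prelabelled with 10 μM BrdU for 2 days at 37 °C, unincorporated BrdU removed before treatment. Oligonucleosome method: 20 000 cells/well, 1 day at 37 °C. Cell-free background subtracted, normalized to vehicle; means ± SEM, n = 4.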

[7] = system: HT-29; assay: Antiproliferative activity against human HT-29 cells assessed as cellular DNA content after 72 hrs by CyQUANT NF fluorescence assay relative to control; type: functional; summary of the method: as §1
[8] = system: HT-29; assay: Induction of ROS generation in human HT-29 cells at 30 uM by CM-H2DCFDA staining-based fluorescence assay in presence of 3H-1,2-dithiole-3-thione; type: functional, cell-based
Summary of the method: (§4)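 HT-29 (15 000 cells/well) loaded with 50 μM CM-H2DCFDA in PBS for 30 min at 37 °C, washed, then 60 min in phenol red-free DMEM/F-12. 30 μM compound added alone or with NAC 1 mM, GSH 2.5 mM, D3T 25 μM, α-tocopherol 50 μM or ascorbic acid 500 μM. Fluorescence 485/530 nm read kinetically at 37 °C for 22 h; area under curve; means ± SEM, n = 7.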

[9] = system: HT-29; assay: Induction of apoptosis in human HT-29 cells assessed as increase in phosphatidylserine externalization at 10 uM after 48 hrs by flow cytometry in presence of alphaFas; type: functional, cell-based
Summary of the method: (§5)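 HT-29 exposed 48 h to 10 μM compound, αFAS (10 ng/mL), TRAIL (30 ng/mL) or combinations. Phosphatidylserine externalization by annexin V flow cytometry. Expected combination effects from Bliss independence; means ± SEM, n = 4.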

[10] = system: HT-29; assay: Antiproliferative activity against human HT-29 cells assessed as cellular DNA content at 20 uM after 48 hrs by CyQUANT NF fluorescence assay in presence of N-acetylcysteine; type: functional, cell-based
Summary of the method: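 HT-29 given concentration series of test compound with or without antioxidant (NAC 1 mM, GSH 2.5 mM, D3T 25 μM, α-tocopherol 50 μM, ascorbic acid 500 μM) for 48 h. Relative cell number from DNA-binding fluorescent dye; means ± SD, n = 4.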

[11] = system: HT-29; assay: Induction of ROS generation in human HT-29 cells at 30 uM by CM-H2DCFDA staining-based fluorescence assay in presence of N-acetylcysteine; type: functional, cell-based; summary of the method: as §4
[12] = system: HT-29; assay: Induction of ROS generation in human HT-29 cells at 30 uM by CM-H2DCFDA staining-based fluorescence assay in presence of alpha-tocopherol; type: functional, cell-based; summary of the method: as §4
[13] = system: HT-29; assay: Induction of ROS generation in human HT-29 cells at 30 uM by CM-H2DCFDA staining-based fluorescence assay in presence of glutathione; type: functional, cell-based; summary of the method: as §4
[14] = system: HT-29; assay: Induction of apoptosis in human HT-29 cells at 30 uM after 24 hrs by annexin V-FLUOS/propidium iodide staining-based flow cytometry in presence of glutathione; type: functional, cell-based
Summary of the method: (§6)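 HT-29 cells co-incubated 24 h with 30 μM compound and antioxidant: glutathione 2.5 mM, α-tocopherol 50 μM, or ascorbic acid 500 μM. Phosphatidylserine externalization measured by annexin V-FLUOS/propidium iodide staining and flow cytometry. Means ± SEM, n = 3.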

[15] = system: HT-29; assay: Induction of apoptosis in human HT-29 cells assessed as DNA fragmentation by measuring cytoplasmic oligonucleosome level at 30 uM by ELISA; type: functional, cell-based; summary of the method: as §3
[16] = system: HT-29; assay: Antiproliferative activity against human HT-29 cells assessed as cellular DNA content after 72 hrs by CyQUANT NF fluorescence assay in presence of cisplatin; type: functional, cell-based; summary of the method: as §2
[17] = system: HT-29; assay: Induction of apoptosis in human HT-29 cells assessed as increase in phosphatidylserine externalization at 10 uM after 48 hrs by flow cytometry in presence of TNF-related apoptosis inducing ligand; type: functional, cell-based; summary of the method: as §5
[18] = system: HT-29; assay: Induction of apoptosis in human HT-29 cells at 30 uM after 24 hrs by annexin V-FLUOS/propidium iodide staining-based flow cytometry in presence of ascorbic acid; type: functional, cell-based; summary of the method: as §6
[19] = system: HT-29; assay: Induction of apoptosis in human HT-29 cells assessed as increase in caspase 9 activity at 30 uM after 2 hrs by luminescent assay relative to control; type: functional
Summary of the method: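 HT-29 cells exposed to compound 2 h; effector/initiator caspase enzymatic activity measured by luminescent assays, normalized to control treatment; means ± SEM, n = 4.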

COc1c(CC=C(C)C)c(O)c(C(=O)O)c(CCc2ccccc2)c1CC=C(C)C
IC50 [1]: 11 µM
Activity [2]: Active
Efficacy [3]: 95%
Activity [4]: Active
Activity [5]: Active
Activity [6]: Active
Efficacy [7]: 95%
Activity [8]: inactive
Activity [9]: Active
Activity [10]: Active
Activity [11]: inactive
Activity [12]: inactive
Activity [13]: inactive
Activity [14]: Active
Activity [15]: Active
Activity [16]: Active
Activity [17]: Active
Activity [18]: Active
fold change (FC) [19]: 3
